Measurements published in ChEMBL document CHEMBL4680124, “2-Styryl-4-aminoquinazoline derivatives as potent DNA-cleavage, p53-activation and in vivo effective anticancer agents” (Eur J Med Chem, 2020).
Active and inactive are the calls of the source. No cut-off for these calls is given here.

Tests used:
[1] = system: MGC-803; assay: Induction of ROS generation in human MGC-803 cells assessed as intracellular ROS level at 0 to 2.5 uM after 24 hrs by DCFH-DA staining-based flow cytometric analysis; format: functional, cell-based; settings: dose 0-2.5 µM
How it was run: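 MGC-803 cells treated at 0.5, 1.0 or 2.5 µM for 24 h, harvested, washed in cold PBS and loaded with DCFH-DA at 37 °C for 30 min in the dark. Washed three times in PBS; fluorescence read by flow cytometry. Representative of three experiments.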

[2] = system: MGC-803; assay: Induction of apoptosis in human MGC-803 cells assessed as necrotic cells at 2.5 uM measured after 24 hrs by Annexin-V/propidium iodide staining-based flow cytometric analysis (Rvb =6.05%)
[3] = system: MGC-803; assay: Cytotoxicity against human MGC-803 cells expressing mutant type p53 assessed as reduction in cell viability preincubated for 48 hrs and measured after 4 hrs by MTT assay; format: functional, cell-based
[4] = system: MGC-803; assay: Induction of DNA damage in human MGC-803 cells assessed as increase in p-p53 level at 2.5 uM measured after 24 hrs by Western blot analysis; format: functional, cell-based
How it was run: (§1)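 MGC-803 cells (2×10^6) plated overnight, then treated for 24 h at 0.5, 1.0 or 2.5 µM (test agent) or 5.0 µM (comparator). Whole-cell lysates separated by SDS-PAGE, transferred to PVDF and probed with primary antibodies. AP-linked anti-rabbit IgG, ECL detection, β-actin loading control. Representative of three experiments.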

[5] = system: MGC-803; assay: Induction of apoptosis in human MGC-803 cells assessed as late apoptotic cells at 1 uM measured after 24 hrs by Annexin-V/propidium iodide staining-based flow cytometric analysis (Rvb =0.93%)
[6] = Induction of mitochondria membrane potential loss in human MGC-803 cells assessed as increase in green fluorescence at 0.5 uM incubated 24 hrs by JC-1 probe based flow cytometry analysis (reference value: 4.67%); format: functional
[7] = system: MGC-803; assay: Induction of intracellular Ca+ level in human MGC-803 cells at 0 to 2.5 uM after 24 hrs by fluo-3 AM dye based flow cytometric analysis; format: functional, cell-based; settings: dose 0-2.5 µM
How it was run: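 MGC-803 cells in six-well plates exposed 24 h to 0.5, 1.0 or 2.5 μM. Cells were harvested, washed in cold PBS and loaded with Fluo-3 AM for 30 min at 37 in the dark. After three PBS washes, intracellular Ca2+ fluorescence was read by flow cytometry. Three independent experiments.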

[8] = system: MGC-803; assay: Induction of apoptosis in human MGC-803 cells assessed as increase in MDM2 protein expression upto 2.5 uM incubated for 24 hrs by Western blot analysis; format: functional, cell-based; settings: dose microM <=2.5, time 24.0 hrs
How it was run: (§2)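 MGC-803 cells (2×10^6) cultured overnight, then exposed 24 h to 0.5, 1.0 or 2.5 μM, or 5.0 μM for the reference agent. Lysates were resolved by SDS-PAGE, transferred to PVDF and probed with primary antibodies. Detection used AP-linked anti-rabbit IgG and ECL. β-actin served as loading control.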

[9] = system: MGC-803; assay: Antitumor activity against human MGC-803 cells xenografted in BALB/C nude mouse assessed as tumor growth inhibition at 10 mg/kg, ip administered every 2 days and measured 3 times per week for 16 days; format: functional; parameters: scale not given: the % may be the effect or the level left; settings: time 16 day
How it was run: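 Male BALB/c nude mice, 6 weeks old, given 5×10^6 MGC-803 cells s.c. in the flank. When tumors reached about 80 mm3, mice were randomized (n = 6/group) and dosed i.p. every 2 days. Vehicle was 5% DMSO in saline. Drug solutions were 1.0 or 2.0 mg/mL (DMSO/saline). Tumor length and width plus body weight were measured three times weekly; volume = lw²/2. Mean ± SD.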

[10] = system: MGC-803; assay: Cell cycle arrest in human MGC-803 cells assessed as accumulation at G2/M phase at 0.5 uM after 48 hrs by propidium iodide staining-based flow cytometric analysis (reference value: 7.94%); format: functional
[11] = system: A549; assay: Cytotoxicity against human A549 cells expressing wild type p53 assessed as reduction in cell viability preincubated for 48 hrs and measured after 4 hrs by MTT assay; format: functional, cell-based
[12] = system: Calf thymus DNA; assay: Binding affinity to calf thymus DNA assessed as hypochromism by measuring absorption spectra at 20 uM incubated for 5 mins by UV-Vis absorption spectrometry; format: tissue-based; settings: Bos taurus
How it was run: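 Compound at 20 µM in Tris-HCl buffer, 25 °C, titrated with ct-DNA at [DNA]/[compound] 0 to 1.0 in steps of 0.1. Absorption spectra recorded at 295–360 nm after 5 min equilibration following each addition.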

[13] = Induction of mitochondria membrane potential loss in human MGC-803 cells assessed as increase in green fluorescence at 2.5 uM incubated 24 hrs by JC-1 probe based flow cytometry analysis (reference value: 4.67%); format: functional
[14] = Toxicity against BALB/c nude mouse xenografted with human MGC-803 cells assessed as body weight at 20 mg/kg, ip administered every 2 days and measured 3 times per week for 16 days; format: organism-based; settings: in vivo, 384 h, time 16 day
How it was run: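 Male BALB/c nude mice, 6 weeks old, received 5×10^6 MGC-803 cells subcutaneously in the flank. At about 80 mm3, mice were randomized (n = 6/group). They were dosed i.p. every 2 days with vehicle (5% DMSO in saline, v/v) or drug in DMSO/saline at 1.0 or 2.0 mg/mL. Body weight was recorded three times weekly; mean ± SD.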

[15] = system: MGC-803; assay: Induction of apoptosis in human MGC-803 cells assessed as increase in Bim expression at 0.5 to 2.5 uM measured after 24 hrs by Western blot analysis; format: functional, cell-based; settings: dose 0.5-2.5 µM; how it was run: as §2
[16] = system: MGC-803; assay: Induction of apoptosis in human MGC-803 cells assessed as increase in CDK4 protein expression upto 2.5 uM incubated for 24 hrs by Western blot analysis; format: functional, cell-based; settings: dose microM <=2.5, time 24.0 hrs; how it was run: as §2
[17] = system: MGC-803; assay: Cell cycle arrest in human MGC-803 cells assessed as accumulation at S phase at 0.5 uM after 48 hrs by propidium iodide staining-based flow cytometric analysis (reference value: 45.1 %); format: functional
[18] = Induction of mitochondria membrane potential loss in human MGC-803 cells assessed as increase in green fluorescence at 1 uM incubated 24 hrs by JC-1 probe based flow cytometry analysis (reference value: 4.67%); format: functional
[19] = system: MGC-803; assay: Induction of apoptosis in human MGC-803 cells assessed as decrease in Bcl-2 expression at 0.5 to 2.5 uM measured after 24 hrs by Western blot analysis; format: functional, cell-based; settings: dose 0.5-2.5 µM; how it was run: as §1
[20] = system: MGC-803; assay: Induction of DNA damage in human MGC-803 cells assessed as increase in gamma H2AX at 2.5 uM measured after 24 hrs by Western blot analysis; format: functional, cell-based; how it was run: as §1
[21] = system: MGC-803; assay: Induction of apoptosis in human MGC-803 cells assessed as early apoptotic cells at 2.5 uM measured after 24 hrs by Annexin-V/propidium iodide staining-based flow cytometric analysis (Rvb =0.84%)
[22] = system: MGC-803; assay: Cell cycle arrest in human MGC-803 cells assessed as accumulation at G1 phase at 0.5 uM after 48 hrs by propidium iodide staining-based flow cytometric analysis (reference value: 46.96 %); format: functional
[23] = system: MGC-803; assay: Induction of apoptosis in human MGC-803 cells assessed as increase in Bax expression at 0.5 to 2.5 uM measured after 24 hrs by Western blot analysis; format: functional, cell-based; settings: dose 0.5-2.5 µM; how it was run: as §1

## NCCCCNc1nc(/C=C/c2ccc([N+](=O)[O-])cc2)nc2ccccc12
[1]
  Activity: Active
[2]
  Activity: 1.27%
[3]
  IC50: 1.73 µM
[4]
  Activity: Active
[5]
  Activity: 16%
[6]
  Activity: 8.91%
[7]
  Activity: Active
[8]
  Activity: Active
[9]
  Activity: 35.9%
[10]
  Activity: 72.67%
[11]
  IC50: 5.48 µM
[12]
  Activity: Active
[13]
  Activity: 22.6%
[14]
  Activity: Non-Toxic
[15]
  Activity: Active
[16]
  Activity: Active
[17]
  Activity: 25.89%
[18]
  Activity: 13.9%
[19]
  Activity: Active
[20]
  Activity: Active
[21]
  Activity: 28%
[22]
  Activity: 1.44%
[23]
  Activity: Active
